From publication PMC4265276 (Journal of Veterinary Pharmacology and Therapeutics, 2014)

How the values were obtained:
Test in all cases: Z'-Lyte kinase assay
Type in all cases: biochemical
Conditions in all cases: two replicates
[1] = biological target: Vascular endothelial growth factor receptor 2 (VEGFR-2/FLK1) (Homo sapiens, UniProt P35968)
Outline: (§1)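 Outsourced commercial profiling of the test compound against a panel of 38 non-JAK kinases, all screened with Z'-Lyte technology at a single concentration. Assay conditions and data analysis were specific to each kinase and set by the service provider. Every test was run in duplicate, and percent inhibition is reported separately for each replicate.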

[2] = biological target: T1, Aurora-related kinase 1 (ARK1) (Homo sapiens, UniProt O14965)
T1 sequence (O14965 1-403): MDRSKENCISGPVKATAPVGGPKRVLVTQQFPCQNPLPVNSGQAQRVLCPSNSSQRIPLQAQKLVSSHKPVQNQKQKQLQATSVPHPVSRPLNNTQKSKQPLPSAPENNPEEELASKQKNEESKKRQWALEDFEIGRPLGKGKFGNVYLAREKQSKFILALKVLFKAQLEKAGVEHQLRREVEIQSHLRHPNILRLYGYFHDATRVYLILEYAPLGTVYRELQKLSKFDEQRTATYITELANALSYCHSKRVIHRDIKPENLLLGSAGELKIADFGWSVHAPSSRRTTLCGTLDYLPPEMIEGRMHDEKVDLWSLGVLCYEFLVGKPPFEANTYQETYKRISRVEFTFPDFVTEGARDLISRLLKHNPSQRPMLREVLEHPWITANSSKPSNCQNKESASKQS
Outline: as §1

[3] = biological target: p160ROCK protein kinase (Homo sapiens, UniProt Q13464)
Outline: as §1

[4] = biological target: High affinity nerve growth factor receptor (TRK-A) (Homo sapiens, UniProt P04629)
Outline: as §1

[5] = biological target: Mitogen-activated protein kinase kinase kinase kinase 4 (MAP4K4/HGK) (Homo sapiens, UniProt O95819)
Outline: as §1

Chain of Mitogen-activated protein kinase kinase kinase kinase 4 (MAP4K4/HGK) (O95819 2-1239): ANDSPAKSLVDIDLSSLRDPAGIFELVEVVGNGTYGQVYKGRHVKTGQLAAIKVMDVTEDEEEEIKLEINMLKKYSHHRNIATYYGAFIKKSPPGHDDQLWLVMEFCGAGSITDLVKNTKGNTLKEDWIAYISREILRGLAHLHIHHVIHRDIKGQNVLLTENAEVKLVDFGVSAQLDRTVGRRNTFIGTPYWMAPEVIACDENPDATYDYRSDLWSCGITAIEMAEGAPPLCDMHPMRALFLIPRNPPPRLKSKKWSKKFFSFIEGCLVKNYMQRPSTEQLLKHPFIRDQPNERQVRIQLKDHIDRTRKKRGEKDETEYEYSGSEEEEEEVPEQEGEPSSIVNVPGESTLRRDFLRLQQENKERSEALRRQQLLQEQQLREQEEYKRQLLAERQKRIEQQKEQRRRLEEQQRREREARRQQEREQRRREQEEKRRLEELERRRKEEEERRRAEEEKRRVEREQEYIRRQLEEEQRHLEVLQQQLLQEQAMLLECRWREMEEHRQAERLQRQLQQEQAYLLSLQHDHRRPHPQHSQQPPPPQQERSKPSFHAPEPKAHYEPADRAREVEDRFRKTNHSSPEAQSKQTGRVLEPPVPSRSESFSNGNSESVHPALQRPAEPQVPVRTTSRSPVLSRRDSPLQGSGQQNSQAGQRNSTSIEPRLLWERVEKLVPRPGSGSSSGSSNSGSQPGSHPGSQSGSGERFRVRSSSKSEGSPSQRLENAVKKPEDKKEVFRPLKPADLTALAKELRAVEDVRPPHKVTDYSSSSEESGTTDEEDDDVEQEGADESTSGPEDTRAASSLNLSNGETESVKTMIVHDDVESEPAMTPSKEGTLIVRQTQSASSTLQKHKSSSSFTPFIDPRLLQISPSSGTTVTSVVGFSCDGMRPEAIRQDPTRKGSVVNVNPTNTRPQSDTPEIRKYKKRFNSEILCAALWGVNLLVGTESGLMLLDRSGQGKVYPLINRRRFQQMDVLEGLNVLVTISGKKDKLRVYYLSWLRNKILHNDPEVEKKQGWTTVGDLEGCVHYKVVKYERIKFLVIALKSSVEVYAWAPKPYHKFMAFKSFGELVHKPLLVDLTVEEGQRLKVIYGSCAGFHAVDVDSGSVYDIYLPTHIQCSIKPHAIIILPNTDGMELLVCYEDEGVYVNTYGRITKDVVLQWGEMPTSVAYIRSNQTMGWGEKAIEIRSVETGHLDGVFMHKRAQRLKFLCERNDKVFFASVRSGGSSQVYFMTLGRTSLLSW
Chain of p160ROCK protein kinase (Q13464 2-1354): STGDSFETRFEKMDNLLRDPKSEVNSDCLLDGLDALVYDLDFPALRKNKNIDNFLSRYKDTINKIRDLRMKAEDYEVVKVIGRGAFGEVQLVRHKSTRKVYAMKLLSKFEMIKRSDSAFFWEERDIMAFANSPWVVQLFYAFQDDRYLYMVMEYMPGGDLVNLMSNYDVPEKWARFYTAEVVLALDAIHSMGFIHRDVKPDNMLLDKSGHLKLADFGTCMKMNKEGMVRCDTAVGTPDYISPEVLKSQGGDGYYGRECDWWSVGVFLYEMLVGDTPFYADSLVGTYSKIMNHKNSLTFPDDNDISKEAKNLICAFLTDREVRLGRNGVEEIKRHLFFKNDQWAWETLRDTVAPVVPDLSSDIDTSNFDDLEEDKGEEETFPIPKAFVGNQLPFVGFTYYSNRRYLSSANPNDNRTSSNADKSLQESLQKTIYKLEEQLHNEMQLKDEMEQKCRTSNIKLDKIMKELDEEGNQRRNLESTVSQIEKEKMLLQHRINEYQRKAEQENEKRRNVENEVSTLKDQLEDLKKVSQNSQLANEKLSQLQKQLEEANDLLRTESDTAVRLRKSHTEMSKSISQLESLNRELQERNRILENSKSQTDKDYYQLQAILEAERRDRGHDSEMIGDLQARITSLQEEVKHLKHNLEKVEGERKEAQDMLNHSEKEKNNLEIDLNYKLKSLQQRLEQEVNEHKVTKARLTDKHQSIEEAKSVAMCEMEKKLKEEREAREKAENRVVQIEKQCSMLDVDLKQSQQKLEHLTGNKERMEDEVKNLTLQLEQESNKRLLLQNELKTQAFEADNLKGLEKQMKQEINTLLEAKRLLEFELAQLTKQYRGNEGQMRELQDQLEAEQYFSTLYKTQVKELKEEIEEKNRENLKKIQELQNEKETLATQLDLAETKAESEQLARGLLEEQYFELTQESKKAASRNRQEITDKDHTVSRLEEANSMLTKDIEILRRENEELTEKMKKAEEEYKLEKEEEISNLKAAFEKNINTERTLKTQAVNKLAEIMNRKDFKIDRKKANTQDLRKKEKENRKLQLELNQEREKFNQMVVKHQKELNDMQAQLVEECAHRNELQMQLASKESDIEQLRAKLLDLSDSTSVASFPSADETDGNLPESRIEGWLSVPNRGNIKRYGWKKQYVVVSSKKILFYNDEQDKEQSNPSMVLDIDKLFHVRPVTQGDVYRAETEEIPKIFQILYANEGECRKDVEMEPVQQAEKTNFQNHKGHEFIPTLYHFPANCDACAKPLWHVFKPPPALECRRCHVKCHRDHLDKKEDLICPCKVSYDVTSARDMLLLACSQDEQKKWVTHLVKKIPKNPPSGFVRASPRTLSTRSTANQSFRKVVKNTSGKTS
Chain of High affinity nerve growth factor receptor (TRK-A) (P04629 33-796): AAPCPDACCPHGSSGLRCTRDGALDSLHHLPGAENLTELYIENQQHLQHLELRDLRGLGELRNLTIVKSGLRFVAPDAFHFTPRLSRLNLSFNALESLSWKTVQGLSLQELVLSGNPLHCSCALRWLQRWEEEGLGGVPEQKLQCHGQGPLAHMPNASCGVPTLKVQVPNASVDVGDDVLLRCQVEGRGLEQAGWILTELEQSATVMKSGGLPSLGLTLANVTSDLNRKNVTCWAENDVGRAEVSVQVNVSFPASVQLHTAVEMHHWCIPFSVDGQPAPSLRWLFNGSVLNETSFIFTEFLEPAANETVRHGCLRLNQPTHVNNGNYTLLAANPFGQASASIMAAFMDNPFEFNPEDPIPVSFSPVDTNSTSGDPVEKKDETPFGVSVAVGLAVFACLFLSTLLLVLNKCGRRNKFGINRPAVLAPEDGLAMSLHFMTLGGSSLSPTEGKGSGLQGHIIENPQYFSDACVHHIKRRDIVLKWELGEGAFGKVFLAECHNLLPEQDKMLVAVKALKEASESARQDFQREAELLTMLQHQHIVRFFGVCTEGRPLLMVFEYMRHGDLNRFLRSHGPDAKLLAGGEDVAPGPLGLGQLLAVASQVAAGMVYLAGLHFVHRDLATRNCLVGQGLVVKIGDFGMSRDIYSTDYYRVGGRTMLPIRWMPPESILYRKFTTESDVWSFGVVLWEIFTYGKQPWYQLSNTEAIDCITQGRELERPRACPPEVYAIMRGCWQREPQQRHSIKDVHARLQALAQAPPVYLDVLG
Chain of Vascular endothelial growth factor receptor 2 (VEGFR-2/FLK1) (P35968 20-1356): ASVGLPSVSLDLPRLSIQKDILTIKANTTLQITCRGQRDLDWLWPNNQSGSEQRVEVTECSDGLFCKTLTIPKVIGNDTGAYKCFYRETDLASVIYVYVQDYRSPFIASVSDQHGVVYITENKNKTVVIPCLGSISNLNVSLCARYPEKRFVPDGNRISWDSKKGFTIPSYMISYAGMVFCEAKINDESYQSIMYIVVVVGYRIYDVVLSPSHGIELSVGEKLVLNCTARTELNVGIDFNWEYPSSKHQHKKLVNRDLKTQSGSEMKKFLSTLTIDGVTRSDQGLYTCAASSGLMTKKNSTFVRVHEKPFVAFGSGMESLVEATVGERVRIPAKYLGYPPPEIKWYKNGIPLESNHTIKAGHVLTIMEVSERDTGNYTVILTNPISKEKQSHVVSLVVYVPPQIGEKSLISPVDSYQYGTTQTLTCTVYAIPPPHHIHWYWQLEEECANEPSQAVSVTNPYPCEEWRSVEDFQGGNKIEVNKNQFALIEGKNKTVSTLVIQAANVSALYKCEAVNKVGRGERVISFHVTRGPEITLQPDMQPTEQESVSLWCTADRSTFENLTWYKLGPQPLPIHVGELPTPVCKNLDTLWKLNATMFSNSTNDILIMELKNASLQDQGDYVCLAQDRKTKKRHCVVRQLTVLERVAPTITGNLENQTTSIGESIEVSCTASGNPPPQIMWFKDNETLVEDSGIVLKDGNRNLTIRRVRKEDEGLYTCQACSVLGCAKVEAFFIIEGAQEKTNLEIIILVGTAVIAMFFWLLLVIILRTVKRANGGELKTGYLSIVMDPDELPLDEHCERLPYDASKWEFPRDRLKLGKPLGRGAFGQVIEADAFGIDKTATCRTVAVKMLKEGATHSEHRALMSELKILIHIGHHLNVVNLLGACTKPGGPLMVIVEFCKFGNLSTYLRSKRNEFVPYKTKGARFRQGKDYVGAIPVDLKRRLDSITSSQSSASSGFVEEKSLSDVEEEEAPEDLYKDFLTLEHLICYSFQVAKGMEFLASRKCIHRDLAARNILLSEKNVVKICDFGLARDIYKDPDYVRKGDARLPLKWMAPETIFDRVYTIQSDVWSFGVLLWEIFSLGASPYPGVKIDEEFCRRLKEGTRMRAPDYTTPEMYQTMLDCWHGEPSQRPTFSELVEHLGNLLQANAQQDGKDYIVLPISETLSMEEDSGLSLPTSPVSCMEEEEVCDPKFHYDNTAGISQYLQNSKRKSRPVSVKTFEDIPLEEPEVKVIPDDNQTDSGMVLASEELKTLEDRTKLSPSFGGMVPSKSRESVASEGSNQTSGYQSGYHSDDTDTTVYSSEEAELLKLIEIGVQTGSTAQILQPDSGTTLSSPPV

Percent inhibition at 1000 nM oclacitinib (1st replicate) [1]: 41; 37%
Percent inhibition at 1000 nM oclacitinib (1st replicate) [2]: 40; 40%
Percent inhibition at 1000 nM oclacitinib (1st replicate) [3]: 34; 32%
Percent inhibition at 1000 nM oclacitinib (1st replicate) [4]: 32; 31%
Percent inhibition at 1000 nM oclacitinib (1st replicate) [5]: 42; 34%
SMILES: CNS(=O)(=O)C[C@H]1CC[C@H](N(C)c2ncnc3[nH]ccc23)CC1 [oclacitinib]
